In ChEMBL document CHEMBL1759947, “Synthesis and evaluation of arylquinones as BACE1 inhibitors, β-amyloid peptide aggregation inhibitors, and destabilizers of preformed β-amyloid fibrils” (Bioorg Med Chem Lett, 2011) one finds IC50 and Activity data, which are given here for 24 compounds.

As usually defined, the pIC50 is the negative decadic logarithm of the IC50, by convention in mol/L.

Series [1] is described as follows: Inhibition of amyloid beta (25 to 35) aggregation for 4 days by Thioflavin-T fluorescence assay. The note with it: for pIC50: read-out: IC50. In a few lines: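 Aβ(25–35) dissolved at 1 mM in PBS (stock), diluted, mixed with quinone and held at 37 °C for 4 days; aggregation read by thioflavin-T fluorescence (ex 448/em 483 nm) after subtracting a ThT blank; IC50 derived.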

Series [2] can be described thus: Induction of amyloid beta (25 to 35) disaggregation after 4 days by Thioflavin-T fluorescence assay. Particulars: for pIC50: read-out: IC50. A digest of the protocol:
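Aβ(25–35) first held at 37 °C for 4 days to form fibrils, then exposed to quinone for another 4 days at 37 °C; remaining fibrils measured by thioflavin-T fluorescence (ex 448/em 483 nm) with ThT blank subtracted; IC50 derived.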

The target of series [3] is Beta-secretase 1 (Homo sapiens, UniProt P56817). In words: Inhibition of human recombinant BACE1 preincubated after 1 hr by fluorescence assay.
Series [4] relates to SH-SY5Y. As to the kind of experiment: Cytotoxicity against human SH-SY5Y cells up to 20 uM for 24 hrs by MTT assay. The format is cell-based. In a few lines:
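SH-SY5Y neuroblastoma cells; viability by mitochondrial reduction of MTT to formazan, reported as percent cell death at a single concentration.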

pIC50: −log10 of the molar value.

Beta-secretase 1, sequence (P56817 whole entry): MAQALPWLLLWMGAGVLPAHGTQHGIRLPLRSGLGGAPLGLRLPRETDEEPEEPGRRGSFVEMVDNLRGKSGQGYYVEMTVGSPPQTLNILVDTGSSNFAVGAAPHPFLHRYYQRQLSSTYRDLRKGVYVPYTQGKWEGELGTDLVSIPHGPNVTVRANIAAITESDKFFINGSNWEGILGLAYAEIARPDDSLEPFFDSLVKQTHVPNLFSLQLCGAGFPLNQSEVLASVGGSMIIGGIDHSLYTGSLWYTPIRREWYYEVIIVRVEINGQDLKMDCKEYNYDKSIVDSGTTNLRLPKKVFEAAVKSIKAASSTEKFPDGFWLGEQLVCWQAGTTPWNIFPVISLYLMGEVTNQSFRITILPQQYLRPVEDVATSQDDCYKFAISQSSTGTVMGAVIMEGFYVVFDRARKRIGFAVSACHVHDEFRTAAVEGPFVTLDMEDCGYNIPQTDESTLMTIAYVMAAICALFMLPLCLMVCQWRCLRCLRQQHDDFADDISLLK

With `COc1ccc(C2=CC(=O)C=C(c3ccccc3)C2=O)cc1`, the pIC50 was 5.02 in series [1], 5.10 in series [2] and 4.87 in series [3]. The Activity result in series [4] is “Non-toxic”.
With `O=C1C=C(c2ccc(F)cc2)C(=O)C=C1c1ccccc1`, the Activity in series [4] is reported as 78.08%.
Same read-out and setting: to `COc1ccc(C2=CC(=O)C(c3ccc(F)cc3)=CC2=O)cc1` belongs 66.22%.
Regarding `COc1ccc(-c2cc(O)cc(-c3ccccc3)c2O)cc1`, the values for the pIC50 in series [1], in series [2] and in series [3] were 4.75, 5.08 and 5.04, respectively. Also, the Activity result in series [4] is on record as “Non-toxic”.
For the compound `CC(=O)Oc1cc(-c2ccccc2)c(OC(C)=O)c(-c2ccccc2)c1`, the IC50 entry in series [1] and in series [2] was “Not Active” throughout. Also, the pIC50 in series [3] was 4.70. The Activity entry in series [4] was “Non-toxic”.
Consider `CC(=O)Oc1cc(-c2ccc(C(F)(F)F)cc2)c(OC(C)=O)cc1-c1ccccc1`, for which the pIC50 in series [1] and in series [2] was less than 4.30 each time. Further, the Activity result in series [4] is recorded as “Non-toxic”.
With `O=C1C(c2ccc(O)cc2)=CC(=O)c2c(O)cccc21`, the IC50 entry in series [1] and in series [2] was “Not Active” throughout. Further, the pIC50 in series [3] was 4.79. Besides, the Activity result in series [4] is on record as “Non-toxic”.
Regarding `COc1ccc(-c2cc(OC(C)=O)c(-c3ccc(OC)cc3)cc2OC(C)=O)cc1`, the IC50 entry in series [1] was “Not Active”. The values for the negative logarithm of the IC50 (pIC50) in series [2] and in series [3] were less than 4.30 and 4.62, respectively. For the same compound, the Activity result in series [4] is on record as “Non-toxic”.
For `COc1ccc(C2=CC(=O)C(c3ccc(OC)cc3)=CC2=O)cc1`, the pIC50 in series [1] was 5.20; in series [2], 5.15; in series [3], 4.63. Also, the Activity entry in series [4] is listed as “Non-toxic”.
As to `O=C1C=C(c2ccccc2)C(=O)C(c2ccccc2)=C1`, the pIC50 in series [1] was 5.03; in series [2], 5.05; in series [3], 4.94. The Activity result in series [4] is on record as “Non-toxic”.
Take `COc1ccc(C2=CC(=O)c3c(OC)cccc3C2=O)cc1`: the pIC50 in series [1] is 4.65; in series [3] it was 4.95. The IC50 result in series [2] was “Not Active”. Besides, the Activity entry in series [4] is “Non-toxic”.
As to `O=C1C=C(c2ccc(C(F)(F)F)cc2)C(=O)C=C1c1ccccc1`, the pIC50 in series [1] was 4.85; in series [2], 4.91; in series [3], 5.19. Also, in series [4], the Activity result was “Non-toxic”.
In the case of `COc1ccc(-c2cc(OC(C)=O)cc(-c3ccccc3)c2OC(C)=O)cc1`, the IC50 result in series [1] and in series [2] was “Not Active” throughout. Also, the pIC50 in series [3] is 4.95. In series [4], the Activity entry is reported as “Non-toxic”.
As to `O=C1C=C(c2ccccc2)C(=O)C=C1c1ccccc1`, the Activity entry in series [4] is reported as “Toxic”.
As for `Oc1cc(-c2ccccc2)c(O)cc1-c1ccccc1`, the results for the pIC50 in series [1], in series [2] and in series [3] were less than 4.30, 4.85 and 4.80, respectively. In series [4], the Activity entry is on record as “Non-toxic”.
Consider `O=C1C=C(c2ccccc2)C(=O)c2c(O)cccc21`, for which the IC50 result in series [1] and in series [2] was “Not Active” in each case. Also, the pIC50 in series [3] was 5.05. Further, in series [4], the Activity entry is given as “Non-toxic”.
Take `O=C1C(c2ccccc2)=CC(=O)c2c(O)cccc21`: the IC50 entry in series [1] and in series [2] was “Not Active” each time. In series [3], the pIC50 was 4.90. Moreover, the Activity entry in series [4] is recorded as “Non-toxic”.
In turn, `COc1ccc(C2=CC(=O)C=C(c3ccc(F)cc3)C2=O)cc1` had an Activity in series [4] of 62.5%.
`COc1cccc2c1C(=O)C(c1ccc(O)cc1)=CC2=O`: the figures for the pIC50 in series [1], in series [2] and in series [3] were 4.78, 5.30 and 4.99, respectively. In series [4], the Activity entry is “Non-toxic”.
`COc1ccc(C2=CC(=O)C(c3ccccc3)=CC2=O)cc1` had an Activity in series [4] of 56.29%.
On the same count and under the same terms, to `O=C1C=C(c2ccccc2)C(=O)C(c2ccc(C(F)(F)F)cc2)=C1` belongs 100%.
On to `O=C1C=C(c2ccccc2)C(=O)c2ccccc21`, for which the IC50 result in series [1] and in series [2] was “Not Active” throughout. The negative logarithm of the IC50 (pIC50) in series [3] is 5.03. Moreover, the Activity result in series [4] is listed as “Non-toxic”.
On to `COc1ccc(-c2cc(O)cc(-c3ccccc3)c2OC(C)=O)cc1`, for which the IC50 entry in series [1] and in series [2] was “Not Active” throughout. Also, in series [3], the pIC50 is 4.95. For the same compound, in series [4], the Activity result is given as “Non-toxic”.
On to `O=C1C=C(c2ccc(O)cc2)C(=O)c2ccccc21`, for which the IC50 entry in series [1] and in series [2] was “Not Active” each time. Also, the pIC50 in series [3] is 5.09. In addition, in series [4], the Activity entry is on record as “Non-toxic”.
